Entries after “also recorded” stand apart in the source; their conditions may differ.
Experiments:
Cre/HJ complex = settings: cited from earlier work
protein-free HJ DNA [1] = assay: peptide/RecG band shift assay on HJ; assay type: binding; settings: data not shown
HJ-4AP1 = assay: 2-AP fluorescence titration of additional peptides, HJ-4AP1; assay type: binding; settings: for 2-AP quenching / interaction with 4AP1 in HJ: 0.2 μM substrate, pH 7.8, 100 mM NaCl, 1.6% DMSO, peptide dimer 0.05-6.4 μM
In short: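 Test peptides (C-terminal amides, dissolved in DMSO) titrated as dimers at 0.05, 0.2, 0.8, 3.2 and 6.4 μM into 0.2 μM 2-AP-labelled HJ in 20 mM Tris-HCl pH 7.8, 100 mM NaCl, 1 mM EDTA, 1.6% DMSO at 24°C. Equilibrated ≥3 min with stirring. Excitation 315 nm, emission 365–375 nm. Adenine-substituted junction spectrum subtracted.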

[2] = tested on: replication fork substrate; assay: 2-AP fluorescence quenching, replication fork; assay type: binding; settings: 2-AP fluorescence-based solution assay
In short: (§1)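 Substrates were annealed from oligos (boiled 5 min, slow-cooled), gel-purified on native 12% PAGE and quantified spectrophotometrically. After ≥10 min equilibration, emission was read at 330–430 nm (excitation 315 nm). Adenine-substituted spectra were subtracted, and fold decrease at 370 nm was taken versus no peptide.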

[3] = tested on: replication fork substrates; settings: ref K. Kepple, Ph.D. Thesis, 2006; cited from earlier work
HJ substrate [4] = assay: 2-AP fluorescence quenching, HJ substrate; assay type: binding; settings: center of both HJ and replication forks
In short: as §1

human RAD54 protein = settings: cited from earlier work
protein-free HJ DNA [5] = settings: cited from earlier work
RuvABC complex = settings: cited from earlier work
RecG helicase = settings: cited from earlier work
[6] = tested on: central thymine bases of HJ; settings: bound to HJ; cited from earlier work
HJ substrate [7] = assay: dissociation from HJ; assay type: binding
flayed duplex DNA = settings: cited from earlier work
RecG = molecular target: T1, RecG (Escherichia coli, UniProt P24230 1-693); assay: EMSA
T1 sequence: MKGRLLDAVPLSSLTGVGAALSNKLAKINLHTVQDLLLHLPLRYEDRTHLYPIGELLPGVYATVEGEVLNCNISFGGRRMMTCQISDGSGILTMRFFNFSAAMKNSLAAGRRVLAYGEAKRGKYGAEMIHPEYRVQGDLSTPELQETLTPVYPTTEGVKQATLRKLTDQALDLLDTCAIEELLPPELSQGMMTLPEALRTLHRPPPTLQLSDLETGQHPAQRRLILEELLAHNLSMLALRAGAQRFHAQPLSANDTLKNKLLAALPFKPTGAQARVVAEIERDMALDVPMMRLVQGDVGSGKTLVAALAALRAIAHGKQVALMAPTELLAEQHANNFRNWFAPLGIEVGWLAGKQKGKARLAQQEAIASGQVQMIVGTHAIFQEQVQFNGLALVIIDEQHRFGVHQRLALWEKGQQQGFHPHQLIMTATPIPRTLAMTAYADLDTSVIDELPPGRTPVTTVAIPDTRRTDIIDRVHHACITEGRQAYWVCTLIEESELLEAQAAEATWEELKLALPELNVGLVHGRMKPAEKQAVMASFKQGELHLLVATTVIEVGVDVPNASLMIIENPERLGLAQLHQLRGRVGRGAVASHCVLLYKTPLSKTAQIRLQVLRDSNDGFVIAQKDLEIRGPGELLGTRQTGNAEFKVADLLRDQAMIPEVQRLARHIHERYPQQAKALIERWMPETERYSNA

(WRWYCR)2 [8] = molecular target: T2, (WRWYCR)2 (synthetic); assay: EMSA
T2 chain: WRWYCR

(WRWYCR)2 [9] = molecular target: T2, (WRWYCR)2; assay: 2-AP fluorescence quenching
(WRWYCR)2 [10] = molecular target: T2, (WRWYCR)2; assay: 2-AP fluorescence quenching
WKHYNY = molecular target: T3, WKHYNY (synthetic); assay: 2-AP fluorescence quenching
T3 chain: WKHYNY

(KWWCRW)2 = molecular target: T4, (KWWCRW)2 (synthetic); assay: 2-AP fluorescence quenching
T4 chain: KWWCRW

Question: With WKHYNY as the molecule, how does the “quenching effect on 2-AP with Cre/HJ complex” value (Cre/HJ complex) read?
Answer: Its value is “concentration-dependent quenching effect on 2-AP”.

Question: And the “binding to protein-free HJ” value (protein-free HJ DNA [1]; gel shift assays)?
Answer: The value was “has not been detected; also recorded: does not bind protein-free junctions”.

Question: What about the “2-AP quenching / interaction with 4AP1 in HJ” value (HJ-4AP1) of the same molecule?
Answer: The value was “does not interact; also recorded: almost no quenching”.

Question: And the “2-AP quenching” value (HJ-4AP1; up to 32-fold excess of peptide dimer (6.4 μM))?
Answer: Its value is “little if any effect”.

Question: Which “binding to replication fork-like substrates” value [2] does the source give for KWWCRW here?
Answer: The value was “bind to replication fork-like substrates”.

Question: Which “binding to replication forks by band shift” value [3] does the source give for (KWWCRW)2 (disulfide) here?
Answer: The value was “unable to detect binding”.

Question: What about the “quenching of 2-AP in the center of HJ and replication forks” value (HJ substrate [4]) of the same molecule?
Answer: Its value is “quench the fluorescence of 2-AP bases”.

Question: And the “inhibition of D-loop unwinding activity” value (human RAD54 protein)?
Answer: Its value is “inhibit the D-loop unwinding activity”.

Question: And the “2-AP quenching / interaction with 4AP1 in HJ” value (HJ-4AP1)?
Answer: Its value is “interacts with 4AP1 in the HJ substrate”.

Question: What about the “binding to free HJ DNA” value (protein-free HJ DNA [5]) of the same molecule?
Answer: The value was “bind specifically to free HJ DNA”.

Question: And the “potency relative to (WRWYCR)2” value (protein-free HJ DNA [5]; data not shown)?
Answer: The value was “nearly as potent as (WRWYCR)2”.

Question: And the “binding to protein-free junctions” value (protein-free HJ DNA [5]; gel shift and footprinting assays, data not shown)?
Answer: The value was “binds to protein-free junctions”.

Question: What about the “inhibition of HJ resolution by RuvABC” value (RuvABC complex) of the same molecule?
Answer: The value was “inhibit”.

Question: What about the IC50 (RuvABC complex; read-out: IC50, RuvABC) of the same molecule?
Answer: Its IC50 is roughly 50 nM.

Question: And the “inhibition of unwinding of branched DNA substrates by RecG” value (RecG helicase)?
Answer: Its value is “inhibit unwinding of branched DNA substrates”.

Question: Which “binding to replication fork-like substrates” value [2] does the source give for WRWYCR here?
Answer: The value was “bind to replication fork-like substrates”.

B1: RecG: monomeric RecG helicase of Escherichia coli (protein, UniProt P24230 1-693, looked up)
ATP-dependent DNA helicase …: T1 sequence
Question: What does the source list for B1?
Answer: increase in KMnO4 sensitivity of central thymine bases [6]: ~2 fold; time for half of bound RecG to dissociate (HJ substrate [7]; 0.02 μM RecG, 1 nM labeled HJ, 0.2 μM unlabeled HJ, 4°C): 25 min; dissociation faster than peptide complex (HJ substrate [7]; RecG/HJ vs (WRWYCR)2/HJ): ~2 X; Kd of RecG by gel mobility shift relative to peptide (protein-free HJ DNA [1]; 50 ng nonspecific dsDNA): very similar; fold lower affinity for flayed DNA than HJ (flayed duplex DNA): ≤ 100 fold

B2: HJ (oligos 1-4) (structured_DNA)
DNA 1: CGCGGTACGGCCGGAAGCCTGCTTTTTTATACAAGCTTAACTCCC
DNA 2: GGGAGTTAAGCTTGTATAAATGAGGTACTGTTAGGAATTCTCCAAGTGACTACGG
DNA 3: CCGTAGTCACTTGGAGAATTCCTAACAGTACCTCATTTATACCTGCAGCCGACGC
DNA 4: GCGTCGGCTGCAGGTATAAAAAAGCAGGCTTCCGGCCGTACCGCG
Question: Does B2 bind (RecG)?
Answer: Result: binds

Question: What about the Kd ((WRWYCR)2 [8]) of the same molecule?
Answer: Its Kd is 12.5 nM.

B3: Fork-4AP2 (complete fork) (structured_DNA)
DNA 1: CGCGGTACGGCCGGAAGCCTGGTTTACAATGCAAGCTTGACTGGCAGCCC
DNA 2: GCGTCGAGTCGGCTGCAGAGGTATAAAACCAGGCTTCCGGCCGTACCGCG
DNA 3: GGGCTGCCAGTCAAGCTTGCATTGT
DNA 4: TATACCTCTGCAGCCGACTCGACGC
modifications: one A of strand 4 is 2-aminopurine (AP2; underline lost)
Question: Which results are given for B3?
Answer: binding signal ((WRWYCR)2 [9]): 2 fold quenching (max); Kd ((WRWYCR)2 [10]): 63.5 ± 12 nM

B4: HJ-4AP2 (structured_DNA)
DNA 1: B3 DNA 1
DNA 2: GGGCTGCCAGTCAAGCTTGCATTGTTGGAGGTACTGTTAGGAATTCTCCAAGTGACTCGG
DNA 3: CCGAGTCACTTGGAGAATTCCTAACAGTACCTCCATATACCTCTGCAGCCGACTCGACGC
DNA 4: B3 DNA 2
modifications: one A near junction center of strand 4 is 2-aminopurine (AP2; underline lost)
Question: For B4, which Kd ((WRWYCR)2 [10]) is on record?
Answer: The Kd was 14.3 ± 3.2 nM.

B5: HJ-4AP1 (structured_DNA)
DNA 1: B3 DNA 1
DNA 2: B4 DNA 2
DNA 3: B4 DNA 3
DNA 4: B3 DNA 2
modifications: one A of strand 4 is 2-aminopurine (AP1; underline lost)
Question: Does B5 bind (WKHYNY)?
Answer: Result: no binding

Question: Does B5 bind ((KWWCRW)2)?
Answer: Result: binds

B6: Lead-4AP2 (leading strand fork) (structured_DNA)
DNA 1: B3 DNA 1
DNA 2: B3 DNA 2
DNA 3: GGGCTGCCAGTCAAGCTTGCATTGT
modifications: one A of strand 4 is 2-aminopurine (AP2; underline lost)
Question: With B6 as the molecule, how does the Kd ((WRWYCR)2 [10]) read?
Answer: Its Kd is 132 ± 32.8 nM.

Question: Which Kd ((WRWYCR)2 [10]) does the source give for GCGTCGAGTCGGCTGCAGAGGTATAAAACCAGGCTTCCGGCCGTACCGCG (ssDNA, one A is 2-aminopurine (AP2; underline lost)) [Oligo (strand 4 AP2)] here?
Answer: Its Kd is 731 ± 134 nM.

B7: Flayed-4AP2 (structured_DNA)
DNA 1: B3 DNA 1
DNA 2: B3 DNA 2
modifications: one A of strand 4 is 2-aminopurine (AP2; underline lost)
Question: For B7, which Kd ((WRWYCR)2 [10]) is on record?
Answer: The Kd was 628 ± 107 nM.

B8: Lag-4AP2 (lagging strand fork) (structured_DNA)
DNA 1: B3 DNA 1
DNA 2: B3 DNA 2
DNA 3: TATACCTCTGCAGCCGACTCGACGC
modifications: one A of strand 4 is 2-aminopurine (AP2; underline lost)
Question: With B8 as the molecule, how does the Kd ((WRWYCR)2 [10]) read?
Answer: The Kd was 79.2 ± 17.3 nM.

Reference: PMC2532710 (Nucleic Acids Research, 2008)
